# Read-outs that look alike come from different tables or passages of the source.
# Columns and labels:
# [1] = tested on: INSR minigene exon 11 splicing in HeLa cells expressing CUG960; type: cell-based, human; conditions: for INSR mis-splicing rescue (in words): HeLa cells, CUG960 + INSR minigene
# Atp2a1 exon 22 splicing = experiment: HSALR DM1 mouse model, Atp2a1 splicing in quadriceps muscle; type: in vivo; conditions: HSALR mice, wild type 100 ± 0.2 %, HSALR 28 ± 2 %
# Procedure, shortened: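 Homozygous, gender-matched HSALR transgenic mice aged 10–14 wks received the test compound in 5% glucose solution by daily intraperitoneal injection for 7 d. Controls received 5% glucose injections. Mice were killed 1 d after the last dose and quadriceps was taken. RNA was reverse transcribed, PCR-amplified and run on agarose gels read by fluorimager. Inclusion was scored per individual mouse.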
# [2] = Toxicity observed in treated HSALR mice; type: in vivo, mouse; conditions: 10 and 20 mg/kg daily i.p. for 7 d
# [3] = tested on: INSR minigene exon 11 splicing in HeLa cells without CUG960; experiment: Control splicing experiment, INSR minigene in the absence of transfected CUG960; type: cell-based, human; conditions: 80 μM; untreated range ~70% to ~80 %
# [4] = tested on: TNNT2 minigene exon 5 splicing in HeLa cells expressing CUG960; experiment: HeLa cell DM1 splicing assay, TNNT2 minigene co-transfected with CUG960; type: cell-based, human
# [5] = tested on: CUG: MBNL nuclear foci in HeLa cells transfected with CUG960; experiment: Fluorescent microscopy of CUG RNA nuclear foci and MBNL1 localization; type: cell-based, human; conditions: for Effect on ribonuclear foci (in words): 50 μM pentamidine or 80 μM compound 13
# [6] = Flow cytometry cell viability assay with propidium iodide in the DM1 cell model; conditions: human, HeLa cells, DM1 cell model (transfected)
# in vitro = conditions: human
compound,measurement,setting,value
N=C(N)c1ccc(OCCCOc2ccccc2)cc1 [Compound 2a],INSR mis-splicing rescue (in words),[1],dose-dependent rescue of mis-splicing through 60 μM
N=C(N)c1ccc(OCCCCc2ccccc2)cc1 [Compound 2b],INSR mis-splicing rescue (in words),[1],little rescue was observed by 20 μM
N=C(N)c1cccc(OCCCCCCCOc2cccc(C(=N)N)c2)c1 [Compound 4],Toxicity observed in the cell splicing assay (in words),[1],very toxic over the range tested
same,INSR mis-splicing rescue (in words),[1],almost complete dose-dependent mis-splicing rescue at 25 μM
"N=C(N)c1ccc(-c2ccc(-c3ccc(C(=N)N)cc3)o2)cc1 [Compound 13, furamidine]",Atp2a1 exon 22 inclusion,Atp2a1 exon 22 splicing; 10 mg/kg daily i.p. 7 days,64 ± 4%
same,Atp2a1 exon 22 inclusion,Atp2a1 exon 22 splicing; 20 mg/kg daily i.p. 7 days,83 ± 4%
same,Toxicity in mice (in words),[2],No toxicity was observed over the concentration range tested
same,INSR exon 11 inclusion in the absence of CUG960,[3],81± 4%
same,Toxicity observed in the cell splicing assay (in words),"[1]; HeLa DM1 cell model, qualitative",non-toxic over the range of rescue
same,Concentration by which full TNNT2 mis-splicing reversal was achieved,[4],≤ 80 µM
same,Effect on ribonuclear foci (in words),[5],significant reduction of ribonuclear foci
same,Reduction of nuclear foci per cell,"[5]; 80 μM, vs transfected controls, n = 121, p < 0.05",89%
"N=C(N)c1ccc(OCCCCCCCOc2ccc(C(=N)N)cc2)cc1 [Heptamidine, heptamidine]",IC50 at 18 h,[6],15 ± 0.46 µM
"N=C(N)c1ccc(OCCCCCOc2ccc(C(=N)N)cc2)cc1 [Pentamidine, pentamidine, reference compound]",IC50 at 18 h,in vitro,64 ± 12 µM
same,Effect on ribonuclear foci (in words),[5],significant reduction of ribonuclear foci

# — article PMC4972181 (Journal of medicinal chemistry, 2015)
